In the M2OR odorant receptor database:

target: T1, OR2G2 (Homo sapiens) (UniProt Q8NGZ5); conditions: stereoisomer not certain
T1 sequence (whole entry): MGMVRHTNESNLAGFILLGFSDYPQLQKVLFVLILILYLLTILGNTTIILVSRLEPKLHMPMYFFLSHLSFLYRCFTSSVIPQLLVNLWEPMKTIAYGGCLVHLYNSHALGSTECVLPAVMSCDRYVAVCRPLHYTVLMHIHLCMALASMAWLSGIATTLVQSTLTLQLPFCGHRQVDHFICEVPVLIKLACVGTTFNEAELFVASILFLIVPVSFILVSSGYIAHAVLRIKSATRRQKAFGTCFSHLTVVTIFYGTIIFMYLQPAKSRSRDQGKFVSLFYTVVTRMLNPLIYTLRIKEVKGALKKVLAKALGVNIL
Method in brief: (§1)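 Transient luciferase assays in mammalian cell lines were common, though methods varied by source. The values come from published papers and their supplementary material, with extra details from the original authors when needed. Responsive refers to a measured signal the original authors judged statistically different from baseline, and non-responsive (inactive) to the remainder.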
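Also: active if original authors judged signal statistically different from baseline.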

| Compound | odorant receptor agonist call |
| --- | --- |
| CC(C)=CCCC(C)=CCO | inactive |
| CCOC(=O)CC1(C)OCCO1 | inactive |
| C=CC(C)(O)CCC=C(C)CCC=C(C)C (stereo not given) | inactive |
| Cc1ccc(C(C)C)cc1O | inactive |
| CC(C)=CCCC(C)CC=O (stereo not given) | inactive |
| C=CC(C)(CCC=C(C)C)OC(C)=O (stereo not given) | inactive |
| CC(C)(C)C1CCCCC1OCCCCO (stereo not given) | inactive |
| CC(=O)OCc1ccccc1 | inactive |
| CC(CC=O)c1ccc(C(C)(C)C)cc1 (stereo not given) | inactive |
| CC1CC(C)(c2ccccc2)CO1 (stereo not given) | inactive |
| Cc1occc(=O)c1OC(=O)C(C)C | active |
| CCCCCCCCC(OC(C)=O)OC(C)=O | inactive |
| CCCCCC1COCCC1OC(C)=O (stereo not given) | inactive |

target: T2, OR2H2 (Homo sapiens) (UniProt O95918); conditions: stereoisomer not certain
T2 sequence (whole entry): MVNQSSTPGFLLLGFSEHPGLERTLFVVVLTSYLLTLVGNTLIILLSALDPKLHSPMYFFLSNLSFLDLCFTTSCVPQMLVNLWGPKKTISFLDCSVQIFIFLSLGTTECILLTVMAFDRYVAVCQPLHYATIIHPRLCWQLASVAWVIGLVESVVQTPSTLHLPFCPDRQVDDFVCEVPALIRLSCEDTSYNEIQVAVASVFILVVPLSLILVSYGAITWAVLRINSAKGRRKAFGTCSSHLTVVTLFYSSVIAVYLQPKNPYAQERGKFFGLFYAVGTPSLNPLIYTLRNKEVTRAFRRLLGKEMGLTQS
Method in brief: as §1

| Compound | odorant receptor agonist call |
| --- | --- |
| CCCC=CC=CC=O | active |
| CC(C)=CCCC(C)CC=O (stereo not given) | active |
| CCCCCC=CC=O | active |
| CCCCCC=O | inactive |
| CCCCCCCCO | inactive |
| CC(C=O)=CCC(C)CC(C)C (stereo not given) | inactive |
| CCCCCCCC(=O)[O-].[H+] | inactive |
| CCCCCCCCCCCC=O | inactive |

target: T3, OR2J2 (Homo sapiens) (UniProt O76002); conditions: stereoisomer not certain
T3 sequence (whole entry): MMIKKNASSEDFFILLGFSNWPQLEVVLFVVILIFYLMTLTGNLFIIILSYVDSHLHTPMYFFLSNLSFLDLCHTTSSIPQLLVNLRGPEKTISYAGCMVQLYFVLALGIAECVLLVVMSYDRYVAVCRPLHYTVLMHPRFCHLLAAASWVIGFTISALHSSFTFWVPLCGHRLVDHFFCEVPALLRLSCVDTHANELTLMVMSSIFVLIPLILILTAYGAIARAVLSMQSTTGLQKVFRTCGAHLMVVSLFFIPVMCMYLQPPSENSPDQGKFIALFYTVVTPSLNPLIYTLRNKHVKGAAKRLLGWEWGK
Method in brief: as §1

| Compound | odorant receptor agonist call |
| --- | --- |
| CC(C)=CCCC(C)=CCO | inactive |
| CCCCCCCCCCO | active |
| O=C1CCOc2ccccc21 | inactive |
| CCCCCC=O | inactive |
| O=C(c1ccccc1)c1ccccc1 | inactive |
| CCCCCCCCS | inactive |
| COc1cc(C(=O)O)ccc1O | inactive |
| CCCCCCCCO | active |
| CCC(=O)C(=O)CC | inactive |
| CC(=O)OCc1ccccc1 | inactive |
| CCCCCCCC(=O)[O-].[H+] | inactive |
| CCCCCC(=O)CC | inactive |
| CCCCCOC(=O)CCCCC | inactive |
| O=c1ccc2ccccc2o1 | active |
